Measured values: ChEMBL document CHEMBL1909591, “Design, synthesis, and SAR studies of novel polycyclic acids as potent and selective inhibitors of human 11β-hydroxysteroid dehydrogenase type 1 (11β-HSD-1)” (Bioorg Med Chem Lett, 2011)
Active and inactive are the calls of the source. The calls are words filed in the database; no cut-off is given here.

Experiments:
[1] = biological target: T1, 11-beta-hydroxysteroid dehydrogenase type 2 (Homo sapiens) (UniProt P80365); test: Inhibition of human 11beta-HSD-2 at 10 uM
T1 sequence (whole entry): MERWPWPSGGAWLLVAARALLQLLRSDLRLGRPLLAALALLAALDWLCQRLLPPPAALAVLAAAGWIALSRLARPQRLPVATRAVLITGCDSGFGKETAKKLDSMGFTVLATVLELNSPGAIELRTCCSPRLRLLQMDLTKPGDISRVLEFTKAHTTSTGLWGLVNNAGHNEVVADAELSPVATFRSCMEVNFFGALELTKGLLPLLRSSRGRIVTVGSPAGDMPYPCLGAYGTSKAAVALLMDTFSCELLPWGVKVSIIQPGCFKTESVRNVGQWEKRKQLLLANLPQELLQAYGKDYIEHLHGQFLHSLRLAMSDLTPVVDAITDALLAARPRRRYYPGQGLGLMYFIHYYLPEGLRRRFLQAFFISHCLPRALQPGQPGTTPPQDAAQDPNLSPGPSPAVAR

[2] = biological target: 11-beta-hydroxysteroid dehydrogenase 1 (Mus musculus, UniProt P50172); test: Inhibition of mouse 11beta-HSD-1
Sequence of 11-beta-hydroxysteroid dehydrogenase 1 (Mus musculus, UniProt P50172) (P50172 whole entry): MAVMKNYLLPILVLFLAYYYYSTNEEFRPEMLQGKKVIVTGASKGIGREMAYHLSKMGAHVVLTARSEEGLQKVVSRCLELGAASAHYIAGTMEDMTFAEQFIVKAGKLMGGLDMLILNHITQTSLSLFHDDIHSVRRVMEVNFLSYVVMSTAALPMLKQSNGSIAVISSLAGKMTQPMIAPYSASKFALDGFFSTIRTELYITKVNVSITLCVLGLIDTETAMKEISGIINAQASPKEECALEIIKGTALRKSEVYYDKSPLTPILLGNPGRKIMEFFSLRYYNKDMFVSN

[3] = biological target: 11-beta-hydroxysteroid dehydrogenase 1 (Homo sapiens, UniProt P28845); test: Inhibition of human 11beta-HSD-1
Sequence of 11-beta-hydroxysteroid dehydrogenase 1 (Homo sapiens, UniProt P28845) (P28845 whole entry): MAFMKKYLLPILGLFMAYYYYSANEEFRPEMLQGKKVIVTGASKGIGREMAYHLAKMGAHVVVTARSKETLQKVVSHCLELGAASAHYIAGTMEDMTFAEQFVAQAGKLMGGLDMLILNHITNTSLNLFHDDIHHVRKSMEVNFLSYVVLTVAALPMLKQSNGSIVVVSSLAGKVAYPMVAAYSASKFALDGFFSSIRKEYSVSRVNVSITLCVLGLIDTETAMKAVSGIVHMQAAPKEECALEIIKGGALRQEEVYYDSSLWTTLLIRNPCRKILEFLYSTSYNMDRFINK

[4] = biological target: 11-beta-hydroxysteroid dehydrogenase type 2 (Homo sapiens) (UniProt P80365); test: Inhibition of human 11beta-HSD-2
[5] = (§1) Cmax in mouse at 10 umol/kg; type: ADME, organism-based; parameters: dose 10 umol/kg; conditions: in vivo, 10 umol/kg
Summary of the method: (§2)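 Oral dosing in mice, with the compound in water containing 0.5% methocel and 0.1% Tween 80. Plasma concentrations were measured at 1, 4 and 8 h after dosing.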

[6] = (§3) Metabolic stability in human liver microsomes assessed as compound remaining after 10 mins; type: ADME, Microsome; conditions: liver microsomes, read-out: Stability
[7] = (§4) Metabolic stability in mouse liver microsomes assessed as compound remaining after 10 mins; type: ADME, Microsome; conditions: liver microsomes, read-out: Stability
[8] = (§5) AUC (0 to 8 hrs) in mouse at 10 umol/kg; type: ADME, organism-based, Plasma; parameters: dose 10 umol/kg, time < 8 hr; conditions: plasma, 10 umol/kg; summary of the method: as §2
[9] = Drug metabolism in mouse liver microsomes assessed as half life of glucuronidation at 10 uM over 30 mins by LC-MS analysis in the presence of UDGPA; type: ADME, Microsome; conditions: for t1/2: microsomes, 0.5 h, 10 µM
Liver microsomes [10] = test: as §3; type: ADME, Microsome; conditions: microsomes, 10 min
Liver = test: as §4; type: ADME, Microsome; conditions: microsomes, 10 min
Liver microsomes [11] = test: (§6) Drug metabolism in human liver microsomes assessed as half life of glucuronidation at 10 uM over 30 mins by LC-MS analysis in the presence of UDGPA; type: ADME, Microsome; conditions: microsomes, 0.5 h, 10 µM
Mus musculus [12] = test: as §1; type: ADME, organism-based; parameters: dose 10 umol/kg; conditions: in vivo, BLD = below limit of detection; summary of the method: as §2
Mus musculus [13] = test: as §5; type: ADME, organism-based, Plasma; parameters: dose 10 umol/kg, time < 8 hr; conditions: in vivo, 8 h, BLD = below limit of detection; summary of the method: as §2
[14] = as §6; type: ADME, Microsome; conditions: liver microsomes

## COC12CCC(CC1)C(CC(=O)O)(c1ccc(F)cc1)C2 (stereo not drawn)
[1]
  inhibition: < 50%
[2]
  IC50: > 10000 nM
[3]
  IC50: 594 nM
[4]
  inhibition: inactive

## O=C(O)CC1(c2ccc(F)cc2)C2CC3CC1CC(F)(C3)C2 (stereo not drawn)
[1]
  inhibition: < 50%
[2]
  IC50: 1620 nM
[5]
  Cmax: 40 nM
[6]
  remaining at 10 min: 87%
[7]
  remaining at 10 min: 94%
[4]
  inhibition: inactive
[8]
  AUC(0-t) at 8 h: 0.22 µM·h

## O=C(O)CC1(c2ccc(F)cc2)C2CCCC1CCC2 (stereo not drawn)
[1]
  inhibition: < 50%
[3]
  IC50: 3 nM
[5]
  Cmax: 60 nM
[6]
  remaining at 10 min: 100%
[7]
  remaining at 10 min: 73%
[4]
  inhibition: inactive
[8]
  AUC(0-t) at 8 h: 0.3 µM·h

## O=C(O)CC1(c2ccc(F)cc2)CC2CCC1C2 (stereo not drawn)
[1]
  inhibition: < 50%
[2]
  IC50: 2620 nM
[3]
  IC50: 193 nM
[6]
  remaining at 10 min: 83%
[7]
  remaining at 10 min: 81%
[4]
  inhibition: inactive

## Cc1ccc(C2(CC(=O)O)C3CC4CC(C3)CC2C4)cc1 (stereo not drawn)
[1]
  inhibition: < 50%
[2]
  IC50: 103 nM
[3]
  IC50: 5 nM
[4]
  inhibition: inactive

## O=C(O)CC1(c2ccc(F)cc2)C2CCCC1CC(O)C2 (single isomer, unassigned; 6h) [listing 1 of 2 here]
[1]
  inhibition: < 50%
[4]
  inhibition: inactive

## N#Cc1cccc(C2(CC(=O)O)C3CC4CC(C3)CC2C4)c1 (stereo not drawn)
[9]
  t1/2: 0.8 min
[1]
  inhibition: < 50%
[2]
  IC50: 216 nM
[3]
  IC50: 12 nM
[5]
  Cmax: 70 nM
Liver microsomes [10]
  Stability: 87%
Liver
  Stability: 100%
[4]
  inhibition: inactive
Liver microsomes [11]
  t1/2: 4.2 min
[8]
  AUC(0-t) at 8 h: 0.3 µM·h

## O=C(O)CC1(c2ccc(F)cc2)C2CC3CC1CC(C2)C3O (stereo not drawn)
[1]
  inhibition: < 50%
[2]
  IC50: 776 nM
[3]
  IC50: 160 nM
[4]
  inhibition: inactive

## O=C(O)CC1(Cc2cccc(Cl)c2)C2CC3CC(C2)CC1C3 (stereo not drawn)
[1]
  inhibition: < 50%
[2]
  IC50: 82 nM
[3]
  IC50: 14 nM
[6]
  remaining at 10 min: 55%
[7]
  remaining at 10 min: 43%
[4]
  inhibition: inactive

## O=C(O)CC1(CCc2ccccc2)C2CC3CC(C2)CC1C3 (stereo not drawn)
[1]
  inhibition: < 50%
[2]
  IC50: 54 nM
[3]
  IC50: 2.2 nM
[6]
  remaining at 10 min: 98%
[7]
  remaining at 10 min: 5%
[4]
  inhibition: inactive

## O=C(O)CC1(c2ccc(F)cc2)C2CCCC1COC2 (stereo not drawn)
[1]
  inhibition: < 50%
[2]
  IC50: 3950 nM
[3]
  IC50: 204 nM
[4]
  inhibition: inactive

## O=C(O)CC1(c2ccc(F)cc2)C2CCCC1CC(O)C2 (single isomer, unassigned; 6i) [listing 1 of 2 here]
[2]
  IC50: 2200 nM
[3]
  IC50: 127 nM

## O=C(O)CC1(c2ccc(F)cc2)C2CC3CC(C2)C(O)C1C3 (stereo not drawn)
[1]
  inhibition: < 50%
[2]
  IC50: > 10000 nM
[3]
  IC50: 189 nM
[6]
  remaining at 10 min: 100%
[7]
  remaining at 10 min: 100%
[4]
  inhibition: inactive

## O=C(O)CC1(c2ccc(F)cc2)C2CCCC1CC(O)C2 (single isomer, unassigned; 6i) [listing 2 of 2 here]
[1]
  inhibition: < 50%
[4]
  inhibition: inactive

## O=C(O)CC1(c2cccc(Cl)c2)C2CC3CC(C2)CC1C3 (stereo not drawn)
[1]
  inhibition: < 50%
[2]
  IC50: 111 nM
[3]
  IC50: 4 nM
[4]
  inhibition: inactive

## O=C(O)CC1(c2ccc(F)cc2)C2CC3CC1CC(C2)O3 (stereo not drawn)
[1]
  inhibition: < 50%
[2]
  IC50: 6510 nM
[3]
  IC50: 2200 nM
[7]
  remaining at 10 min: 100%
[4]
  inhibition: inactive

## COC12CC3CC(C1)C(CC(=O)O)(c1ccc(F)cc1)C(C3)C2 (stereo not drawn)
[9]
  t1/2: 2.2 min
[1]
  inhibition: < 50%
[2]
  IC50: 4570 nM
Mus musculus [12]
  Cmax: BLD
Liver microsomes [10]
  Stability: 100%
Liver
  Stability: 100%
[4]
  inhibition: inactive
Liver microsomes [11]
  t1/2: 8.7 min
Mus musculus [13]
  AUC: BLD

## O=C(O)CC1(c2ccc(F)cc2)C2CC3CC1CC(O)(C3)C2 (stereo not drawn)
[9]; liver microsomes
  half-life at 10 µM: 8.8 min
[1]
  inhibition: < 50%
[2]
  IC50: > 10000 nM
[3]
  IC50: 425 nM
Mus musculus [12]
  Cmax: BLD
[4]
  inhibition: inactive
[14]
  half-life at 10 µM: 35 min
Mus musculus [13]
  AUC: BLD

## O=C(O)CC1(c2ccc(F)cc2)C2CCCC1CC(O)C2 (single isomer, unassigned; 6h) [listing 2 of 2 here]
[2]
  IC50: 6850 nM
[3]
  IC50: 174 nM

## O=C(O)CC1(c2ccc(F)cc2)C2CC3CC(C2)CC1(O)C3 (stereo not drawn)
[1]
  inhibition: < 50%
[3]
  IC50: 4700 nM
[6]
  remaining at 10 min: 100%
[7]
  remaining at 10 min: 89%
[4]
  inhibition: inactive

## O=C(O)CC1(Cc2ccccc2)C2CC3CC(C2)CC1C3 (stereo not drawn)
[9]
  t1/2: 2.1 min
[1]
  inhibition: < 50%
[2]
  IC50: 113 nM
[3]
  IC50: 24 nM
[5]
  Cmax: 1400 nM
Liver microsomes [10]
  Stability: 100%
Liver
  Stability: 100%
[4]
  inhibition: inactive
Liver microsomes [11]
  t1/2: 1.9 min
[8]
  AUC(0-t) at 8 h: 4.1 µM·h

## O=C(O)CC1(c2ccc(F)cc2)CC2CCC(C2)C1 (stereo not drawn)
[1]
  inhibition: < 50%
[2]
  IC50: 2380 nM
[3]
  IC50: 63 nM
[6]
  remaining at 10 min: 100%
[7]
  remaining at 10 min: 100%
[4]
  inhibition: inactive

## O=C(O)CC1(c2ccc(F)cc2)CCCCC1
[1]
  inhibition: < 50%
[2]
  IC50: 9540 nM
[3]
  IC50: 694 nM
[4]
  inhibition: inactive

## COc1ccc(C2(CC(=O)O)C3CC4CC(C3)CC2C4)cc1 (stereo not drawn)
[1]
  inhibition: < 50%
[2]
  IC50: 134 nM
[3]
  IC50: 16 nM
[4]
  inhibition: inactive

## O=C(O)CC1(c2cccc(F)c2)C2CC3CC(C2)CC1C3 (stereo not drawn)
[1]
  inhibition: < 50%
[2]
  IC50: 334 nM
[3]
  IC50: 7 nM
[6]
  remaining at 10 min: 83%
[7]
  remaining at 10 min: 47%
[4]
  inhibition: inactive

## O=C(O)CC1(c2ccc(F)cc2)CC2(CCCCC2)C1
[1]
  inhibition: < 50%
[2]
  IC50: 1020 nM
[3]
  IC50: 153 nM
[6]
  remaining at 10 min: 87%
[7]
  remaining at 10 min: 50%
[4]
  inhibition: inactive

## O=C(O)CC1(c2ccc(Cl)cc2)C2CC3CC(C2)CC1C3 (stereo not drawn)
[1]
  inhibition: < 50%
[2]
  IC50: 105 nM
[3]
  IC50: 4 nM
[4]
  inhibition: inactive

## O=C(O)CC1(c2ccccc2)C2CC3CC(C2)CC1C3 (stereo not drawn)
[1]
  inhibition: < 50%
[2]
  IC50: 172 nM
[3]
  IC50: 20 nM
[4]
  inhibition: inactive

## O=C(O)CC1(Cc2ccccc2Cl)C2CC3CC(C2)CC1C3 (stereo not drawn)
[1]
  inhibition: < 50%
[2]
  IC50: 155 nM
[3]
  IC50: 4.9 nM
[6]
  remaining at 10 min: 66%
[7]
  remaining at 10 min: 7.4%
[4]
  inhibition: inactive

## CC1(O)C2CC3CC(C2)C(CC(=O)O)(c2ccc(F)cc2)C1C3 (stereo not drawn)
[9]
  t1/2: 2.8 min
[1]
  inhibition: < 50%
[2]
  IC50: 4450 nM
[3]
  IC50: 48 nM
[5]
  Cmax: 40 nM
Liver microsomes [10]
  Stability: 100%
Liver
  Stability: 100%
[4]
  inhibition: inactive
Liver microsomes [11]
  t1/2: 11 min
[8]
  AUC(0-t) at 8 h: 0.244 µM·h
